Assay results from ChEMBL document CHEMBL3352597, “Heck products of parthenolide and melampomagnolide-B as anticancer modulators that modify cell cycle progression” (Eur J Med Chem, 2014).
Activity calls are given as the source filed them. The rule behind the calls is not given here.

Columns and labels:
[1] = Anticancer activity against human PC3 cells assessed as growth inhibition at 10^-5 M; type: functional; conditions: PC-3, read-out: GI
Summary of the method: (§1)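 NCI-60 human tumour cell line panel screened at a single concentration of 10^-5 M; value is percent growth inhibition relative to untreated growth.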

[2] = system: Oocyte; experiment: Inhibition of immature stage VI Xenopus oocyte maturation assessed as inhibition of progesterone-mediated maturation measured as germinal vesicle (nuclear) breakdown after overnight incubation; type: functional, cell-based; conditions: Xenopus laevis
[3] = system: Oocyte; experiment: Inhibition of immature stage VI Xenopus oocyte maturation assessed as inhibition of progesterone-mediated maturation measured as germinal vesicle (nuclear) breakdown at 100 uM after overnight incubation; type: functional, cell-based
Summary of the method: (§2)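 Oocytes (20 per well) pre-treated overnight with compound (100 μM final, DMSO) or DMSO vehicle, then stimulated with 2 μg/ml progesterone. GVBD (animal-pole white spot) scored at the time 50% of DMSO controls reach GVBD. Rate relative to control: 1.0 means no difference, above 1.0 acceleration, below 1.0 delay, 0.0 no maturation. Differences over 20% followed up.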

[4] = system: Xenopus; experiment: Inhibition of MPF in immature stage VI Xenopus oocyte by Western blot analysis
Summary of the method: (§3)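 Oocytes pre-treated with DMSO or compound, stimulated with progesterone, and lysed at the time 50% of DMSO oocytes reached GVBD. Lysates analysed by 10% gel western blot with phospho-Cdc2 Tyr15 (inhibitory site) and phospho-MAPK antibodies (1:1000), tubulin 1:20,000. Membrane blocked in 1% BSA, 60 min, room temperature.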

[5] = Anticancer activity against human MOLT4 cells assessed as growth inhibition at 10^-5 M; type: functional; conditions: MOLT-4, read-out: GI; summary of the method: as §1
[6] = system: Oocyte; experiment: Inhibition of immature stage VI Xenopus oocyte maturation assessed as inhibition of progesterone-mediated maturation measured as germinal vesicle (nuclear) breakdown at 1 to 100 uM after overnight incubation; type: functional, cell-based
[7] = system: Xenopus; experiment: Inhibition of Cyclin B/CDK in immature stage VI Xenopus oocyte by Western blot analysis; summary of the method: as §3
[8] = system: Oocyte; experiment: Induction of immature stage VI Xenopus oocyte maturation assessed as stimulation of progesterone-mediated maturation measured as germinal vesicle (nuclear) breakdown at 100 uM after overnight incubation; type: functional, cell-based; summary of the method: as §2

| EC50 [2] [µM] | inhibition [4] | inhibition [7] | SMILES | inhibition of growth at 10 µM [1] [%] | inhibition [3] | inhibition of growth at 10 µM [5] [%] | inhibition [6] | Activity [8] |
| --- | --- | --- | --- | --- | --- | --- | --- | --- |
| 5 | inactive | inactive | C/C1=C\CC[C@@]2(C)O[C@@H]2[C@H]2OC(=O)/C(=C/c3ccc(N)cc3)[C@@H]2CC1 | 20.5 | Active | 24.2 | Active | – |
| – | – | – | C[C@@]12CC/C=C(/CO)CC[C@@H]3/C(=C\c4ncc[nH]4)C(=O)O[C@@H]3[C@@H]1O2 | – | – | – | – | Active |
